PubChem BioAssay
Active and inactive are the calls of the source.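 The calls were made as follows, unless noted: active = viability at or under a set limit in both replicates, limit being median viability minus 3 SD (cut at about 48% in these data, passing the limit was not always enough); inconclusive = at or under the limit in just one replicate; inactive = at or above the limit in both replicates.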

What was measured:
[1] = reducers of endogenous Her2 protein level, primary screen, SKBR3 breast tumor cells, AlphaScreen, ATP viability (AID 461;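 active = Her2 level under about 52% in both replicate screens, with viability over 70% of control, limit read from the data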;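 as to Her2 level: lower value means less Her2 protein in the cells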;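 as to viability: percent of carrier control wells set as 100% viability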); settings: 18-24 h, measured here: SKBR3 viability, ATP luminescence, at 10 µM
[2] = target: Receptor tyrosine-protein kinase erbB-2 (Homo sapiens) (UniProt P04626); test: as above; settings: 18-24 h, at 10 µM, stronger effect = lower value
[3] = SK-BR-3 cell growth inhibitors, pilot screen, 24 h, human (AID 572;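 active = viability at or below 10% of carrier control in both of two separate runs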;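 also: compound exposure lasted between 18 and 24 h rather than exactly 24 h; 100% = carrier-treated control wells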); settings: SK-BR-3 viability, CellTiter-Glo luminescence, at 10 µM, stronger effect = lower value
[4] = HUVEC growth inhibition – cell-based, human, primary screen (AID 575;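 active = viability at or below 30% in both replicate assays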;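 also: 100% = median of untreated cell wells with 0.1% DMSO on each plate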); settings: HUVEC proliferation, CellTiter-Glo luminescence, 72 h; at 10 µM; stronger effect = lower value
How it was run: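 Material: primary human umbilical vein endothelial cells / Schedule: 72 h exposure, 37 °C, 5% CO2, 30 min RT equilibration / Signal: ATP-based CellTiter-Glo luminescent read / Read-out basis: percent of median DMSO-control luminescence / Control set: 32 DMSO-only cell-control wells (high), 32 MePR drug-control wells (low) per plate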

[5] = growth inhibitors of H69AR lung tumor, primary screen, human, duplicate replicates (AID 580); settings: H69AR lung tumor cells viability, ATP luminescence, 72 h; at 10 µM; stronger effect = lower value;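 also: 100% = mean luminescence of untreated wells and 0% = no signal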
[6] = reversal of MRP1-mediated doxorubicin resistance, pilot screen, H69AR cells, doxorubicin co-treatment (AID 601;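 active = viability loss from added drug above about 55%, and viability with drug at most 40%, in both replicates, limit read from the data, passing the limit was not always enough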); settings: CellTiter-Glo, 72 h, at 10 µM; for differential viability (reversal): stronger effect = higher value
[7] = 384-well plate pilot, post-Golgi transport modulator project, inhibition of yeast transport mutant growth (AID 636; in the data active = inhibition above about 31%); settings: absorbance 615 nm, about 18 h, stronger effect = higher value
[8] = growth suppression of yeast trafficking mutant, preliminary HTS, modulators of trafficking downstream of Golgi apparatus project, 1536-format plate, OD 615 nm (AID 637; in the data active = inhibition above about 30%); settings: yeast transport mutant growth, absorbance 615 nm, 18 h; stronger effect = higher value
[9] = H69AR cells + 2 uM doxorubicin, measured here: viability with 2 uM doxorubicin, stronger effect = lower value
[10] = H69AR cells, compound alone cytotoxicity

Receptor tyrosine-protein kinase erbB-2 (Homo sapiens), sequence (P04626 whole entry, looked up): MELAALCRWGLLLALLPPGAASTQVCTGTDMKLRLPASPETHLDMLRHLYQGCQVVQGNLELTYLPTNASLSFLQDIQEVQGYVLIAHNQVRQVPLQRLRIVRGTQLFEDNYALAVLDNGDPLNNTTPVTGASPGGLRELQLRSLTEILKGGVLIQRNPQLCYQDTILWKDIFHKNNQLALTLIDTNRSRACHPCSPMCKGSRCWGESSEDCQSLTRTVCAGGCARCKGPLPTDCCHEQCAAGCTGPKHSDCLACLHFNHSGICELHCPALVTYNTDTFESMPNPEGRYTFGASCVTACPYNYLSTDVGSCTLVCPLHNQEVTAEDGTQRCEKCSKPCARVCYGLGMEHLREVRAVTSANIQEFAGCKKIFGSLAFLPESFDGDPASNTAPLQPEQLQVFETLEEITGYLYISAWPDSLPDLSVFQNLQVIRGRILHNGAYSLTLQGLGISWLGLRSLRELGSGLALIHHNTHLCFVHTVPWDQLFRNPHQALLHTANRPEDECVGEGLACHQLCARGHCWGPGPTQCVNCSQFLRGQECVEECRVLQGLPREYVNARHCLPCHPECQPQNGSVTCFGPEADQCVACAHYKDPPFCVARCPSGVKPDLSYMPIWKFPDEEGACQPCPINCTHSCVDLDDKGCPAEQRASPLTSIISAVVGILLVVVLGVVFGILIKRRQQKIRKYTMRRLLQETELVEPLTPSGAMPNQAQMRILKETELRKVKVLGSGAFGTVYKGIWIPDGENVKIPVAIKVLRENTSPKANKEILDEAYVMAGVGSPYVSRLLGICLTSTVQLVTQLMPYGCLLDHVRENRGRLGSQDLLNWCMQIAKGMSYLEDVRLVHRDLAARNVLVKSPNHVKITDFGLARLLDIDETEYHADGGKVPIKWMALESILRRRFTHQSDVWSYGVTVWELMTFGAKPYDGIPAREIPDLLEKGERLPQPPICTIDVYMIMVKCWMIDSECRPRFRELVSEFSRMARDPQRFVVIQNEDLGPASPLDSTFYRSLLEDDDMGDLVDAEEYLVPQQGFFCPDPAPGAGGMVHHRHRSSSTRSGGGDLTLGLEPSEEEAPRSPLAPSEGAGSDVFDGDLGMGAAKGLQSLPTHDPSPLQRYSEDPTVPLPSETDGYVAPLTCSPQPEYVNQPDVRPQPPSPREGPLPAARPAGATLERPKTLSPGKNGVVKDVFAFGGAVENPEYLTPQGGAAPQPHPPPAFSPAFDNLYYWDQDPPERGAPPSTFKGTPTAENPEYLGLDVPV

| Compound | viability [1] [%] | Her2 level [2] | viability [3] | viability [4] | viability [5] | differential viability (reversal) ([6]; H69AR cells + 2 uM doxorubicin) | viability [6, 9] [%] | viability [6, 10] [%] | inhibition [7] | inhibition [8] |
| --- | --- | --- | --- | --- | --- | --- | --- | --- | --- | --- |
| COc1ccccc1N1CCN(C/C(O)=C(\C#N)c2nc(-c3ccccc3)cs2)CC1 | 94 | 108% (inactive) | 94% (inactive) | 84.1% (inactive) | 90.8% (inactive) | -6.43% (inactive) | 97.2 | 90.8 | 0.55% (inactive) | 12.5% (inactive) |
| NC(=O)c1oc2ccc(Cl)cc2c1NC(=O)CN1CCOCC1 | 93.5 | 81% (inactive) | 93.5% (inactive) | 85.3% (inactive) | 98.5% (inactive) | 10.1% (inactive) | 88.4 | 98.5 | -5.26% (inactive) | -2.36% (inactive) |
| Cc1ccc(-c2nnc(SCC(=O)N3CC(C)CC(C)C3)o2)cc1C (stereo not given) | 97 | 106% (inactive) | 97% (inactive) | 71.4% (inactive) | 90.7% (inactive) | -2.04% (inactive) | 92.7 | 90.7 | -2.13% (inactive) | -4.75% (inactive) |
| O=c1oc2ccccc2c(N2CCCCC2)c1CN1CCCCC1 | 86 | 99% (inactive) | 86% (inactive) | 86.2% (inactive) | 82.5% (inactive) | -0.775% (inactive) | 83.3 | 82.5 | -1.05% (inactive) | -4.03% (inactive) |
| CCSc1nc2c(c(=O)n(C)c(=O)n2C)n1Cc1ccc(Cl)cc1 | 70.5 | 71% (inactive) | 70.5% (inactive) | 63.2% (inactive) | 83% (inactive) | -4.85% (inactive) | 87.9 | 83 | -0.92% (inactive) | 2.36% (inactive) |
| CCCc1cc(Nc2cccc(OC)c2)n2ncnc2n1 | 83 | 129% (inactive) | 83% (inactive) | 94.6% (inactive) | 81.2% (inactive) | -0.635% (inactive) | 81.8 | 81.2 | -4.1% (inactive) | -5% (inactive) |
| O=C(c1cccc(C(=O)N2CCN(c3ccc(F)cc3)CC2)c1)N1CCN(c2ccc(F)cc2)CC1 | 110 | 102% (inactive) | 110% (inactive) | 74% (inactive) | 73.4% (inactive) | 24% (inactive) | 49.4 | 73.4 | 3.51% (inactive) | 2.95% (inactive) |
| COc1cccc(NC(=O)CSc2nnnn2C(C)C)c1 | 118 | 86.5% (inactive) | 118% (inactive) | 97.9% (inactive) | 103% (inactive) | 13.7% (inactive) | 89.7 | 103 | -3.65% (inactive) | 0.79% (inactive) |
| Cc1ccc(-c2nc3cc(N)ccc3o2)cc1 | 104 | 115% (inactive) | 104% (inactive) | 72.6% (inactive) | 79.9% (inactive) | -1.81% (inactive) | 81.7 | 79.9 | -2.82% (inactive) | -2.17% (inactive) |
| C/C(CC(O)(/C=N/O)c1ccccc1)=N\O (stereo not given) | 86 | 91.5% (inactive) | 86% (inactive) | 107% (inactive) | 94% (inactive) | 2.94% (inactive) | 91.1 | 94 | -0.26% (inactive) | 3.77% (inactive) |
| CCCc1cc(C(=O)Nc2ccccc2C(=O)OC)no1 | 89.5 | 109% (inactive) | 89.5% (inactive) | 64.7% (inactive) | 89.3% (inactive) | 7.36% (inactive) | 82 | 89.3 | 4.1% (inactive) | 14.5% (inactive) |
| CCOCC(=O)Nc1nc2ccc(OC)cc2s1 | 107 | 102% (inactive) | 107% (inactive) | 93.9% (inactive) | 90.4% (inactive) | 8.94% (inactive) | 81.5 | 90.4 | 0.79% (inactive) | 5.57% (inactive) |
| O=S(=O)(Cc1ccccc1)N1CCN(Cc2ccccc2)CC1 | 84.5 | 109% (inactive) | 84.5% (inactive) | 87.3% (inactive) | 95.5% (inactive) | 15.5% (inactive) | 79.9 | 95.5 | -0.13% (inactive) | 0.95% (inactive) |
| CCN1CCN(c2c(Cl)cccc2NC(=O)c2ccc3c(c2)OCCO3)CC1 | 80 | 84.5% (inactive) | 80% (inactive) | 95.2% (inactive) | 81.7% (inactive) | 1.33% (inactive) | 80.4 | 81.7 | -5% (inactive) | 3% (inactive) |
| C=CCn1c(SCc2ccc3nonc3c2)nnc1-c1cccs1 | 84 | 79.5% (inactive) | 84% (inactive) | 85.8% (inactive) | 87.3% (inactive) | 2.61% (inactive) | 84.7 | 87.3 | -5.47% (inactive) | 0.98% (inactive) |
